Results reported in ChEMBL document CHEMBL4422696, “Fusicoccane Diterpenes from Hypoestes forsskaolii as Heat Shock Protein 90 (Hsp90) Modulators” (J Nat Prod, 2019).
Calls of active or inactive are those of the source. No cut-off for these calls is given here.

Key:
[1] = system: Jurkat; experiment: Antiproliferative activity against human Jurkat cells after 48 hrs by MTT assay; type: functional, cell-based
Summary of the method: (§1)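 Cells grown in DMEM (HeLa) or RPMI 1640 (Jurkat) with 10% FBS at 37 °C and 5% CO2. Seeded at 1 × 10^4 cells/well the day before, then exposed 48 h to 10−150 μM compound (final DMSO ≤0.15% v/v), with vehicle and etoposide controls. MTT read at 550 nm; IC50 from dose–response curves versus controls; mean ± SD, ≥3 experiments in duplicate.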

[2] = system: HeLa; experiment: Antiproliferative activity against human HeLa cells after 48 hrs by MTT assay; type: functional, cell-based; summary of the method: as §1
[3] = target: T1, Heat shock protein HSP 90-alpha (Homo sapiens, UniProt P07900); experiment: Binding affinity to recombinant human HSP90 alpha by Surface plasmon resonance analysis
[4] = target: T1, Heat shock protein HSP 90-alpha; experiment: Inhibition of HSP90 alpha in human HeLa cells assessed as effect on AKT phosphorylation at 10 uM after 48 hrs by Western blot analysis relative to GAPDH (reference value: 1); type: cell-based
[5] = target: T1, Heat shock protein HSP 90-alpha; experiment: Inhibition of HSP90 alpha in human HeLa cells assessed as effect on HSP70 expression at 20 uM after 48 hrs by Western blot analysis relative to alpha-tubulin (reference value: 1); type: cell-based
[6] = system: HeLa; experiment: Effect on total AKT expression in human HeLa cells at 10 uM after 48 hrs by Western blot analysis relative to GAPDH (reference value: 1); type: ADME, cell-based
[7] = target: T1, Heat shock protein HSP 90-alpha; experiment: Inhibition of HSP90 alpha in human HeLa cells assessed as effect on CDC2/p34 phosphorylation at Thr161 residue at 10 uM after 48 hrs by Western blot analysis relative to GAPDH (reference value: 1); type: cell-based
[8] = target: T1, Heat shock protein HSP 90-alpha; experiment: Inhibition of HSP90 alpha in human HeLa cells assessed as effect on Cyclin A expression at 10 uM after 48 hrs by Western blot analysis relative to GAPDH (reference value: 1); type: cell-based
[9] = target: T1, Heat shock protein HSP 90-alpha; experiment: Inhibition of HSP90 alpha in human HeLa cells assessed as effect on CDC2/p34 phosphorylation at Thr161 residue at 20 uM after 48 hrs by Western blot analysis relative to GAPDH (reference value: 1); type: cell-based
[10] = target: T1, Heat shock protein HSP 90-alpha; experiment: Inhibition of HSP90 alpha in human HeLa cells assessed as effect on ERK1 phosphorylation at 10 uM after 48 hrs by Western blot analysis relative to GAPDH (reference value: 1); type: cell-based
[11] = system: HeLa; experiment: Effect on total ERK1 expression in human HeLa cells at 10 uM after 48 hrs by Western blot analysis relative to GAPDH (reference value: 1); type: ADME, cell-based
[12] = target: T1, Heat shock protein HSP 90-alpha; experiment: Inhibition of HSP90 alpha in human HeLa cells assessed as effect on EGFR expression at 10 uM after 48 hrs by Western blot analysis relative to GAPDH (reference value: 1); type: cell-based
[13] = system: HeLa; experiment: Effect on total AKT expression in human HeLa cells at 20 uM after 48 hrs by Western blot analysis relative to GAPDH (reference value: 1); type: ADME, cell-based
[14] = system: HeLa; experiment: Effect on total ERK1 expression in human HeLa cells at 20 uM after 48 hrs by Western blot analysis relative to GAPDH (reference value: 1); type: ADME, cell-based
[15] = system: PBMC; experiment: Cytotoxicity against human PBMC up to 100 uM after 48 hrs by trypan blue exclusion assay; type: cell-based
[16] = system: HeLa; experiment: Effect on total Cdc2 expression in human HeLa cells at 20 uM after 48 hrs by Western blot analysis relative to GAPDH (reference value: 1); type: ADME, cell-based
[17] = system: HeLa; experiment: Effect on total Cdc2 expression in human HeLa cells at 10 uM after 48 hrs by Western blot analysis relative to GAPDH (reference value: 1); type: ADME, cell-based
[18] = target: T1, Heat shock protein HSP 90-alpha; experiment: Inhibition of HSP90 alpha in human HeLa cells assessed as effect on HSP70 expression at 10 uM after 48 hrs by Western blot analysis relative to alpha-tubulin (reference value: 1); type: cell-based
[19] = target: T1, Heat shock protein HSP 90-alpha; experiment: Inhibition of HSP90 alpha in human HeLa cells assessed as effect on HSP90 expression at 10 uM after 48 hrs by Western blot analysis relative to alpha-tubulin (reference value: 1); type: cell-based
[20] = target: T1, Heat shock protein HSP 90-alpha; experiment: Inhibition of HSP90 alpha in human HeLa cells assessed as effect on ERK1 phosphorylation at 20 uM after 48 hrs by Western blot analysis relative to GAPDH (reference value: 1); type: cell-based
[21] = target: T1, Heat shock protein HSP 90-alpha; experiment: Inhibition of HSP90 alpha in human HeLa cells assessed as effect on Cyclin A expression at 20 uM after 48 hrs by Western blot analysis relative to GAPDH (reference value: 1); type: cell-based
[22] = system: HeLa; experiment: Cell cycle arrest in human HeLa cells assessed as accumulation at G2/M phase at 10 to 20 uM after 48 hrs by propidium iodide staining based flow cytometry; type: functional
Summary of the method: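 HeLa cells in DMEM with 10% FBS at 37 °C, 5% CO2, exposed to 10 or 20 μM for 48 h, DMSO vehicle (final ≤0.15%). Permeabilized cells stained with propidium iodide and analyzed by flow cytometry, 5000 events per sample. Percentages in hypodiploid, G0/G1, S and G2/M are given minus control values. Mean ± SD of three experiments run in duplicate.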

[23] = target: T1, Heat shock protein HSP 90-alpha; experiment: Inhibition of HSP90 alpha in human HeLa cells assessed as effect on HSP90 expression at 20 uM after 48 hrs by Western blot analysis relative to alpha-tubulin (reference value: 1); type: cell-based
[24] = target: T1, Heat shock protein HSP 90-alpha; experiment: Inhibition of HSP90 alpha in human HeLa cells assessed as effect on EGFR expression at 20 uM after 48 hrs by Western blot analysis relative to GAPDH (reference value: 1); type: cell-based

For `CC1=C2C[C@]3(C)C(=O)C=C(C(C)C)[C@H]3C/C=C(/C)[C@@H]2CC1=O`, which IC50 [1] is on record?
The IC50 was over 20 µM.

And the IC50 [2]?
The IC50 was over 20 µM.

What about the Kd ([3]; read-out: Kd) of the same molecule?
Its Kd is 1.74 µM.

With `CC1=C2C[C@]3(C)C(=O)C[C@@H](C(C)(C)O)[C@H]3C/C=C(/C)[C@@H]2CC1=O` as the molecule, how does the fold change (FC) [4] read?
Its fold change (FC) is 0.3.

What about the fold change (FC) [5] of the same molecule?
Its fold change (FC) is 0.8.

And the “fold change (FC)” value [6]?
The value was 1.

What about the fold change (FC) [7] of the same molecule?
The fold change (FC) was 0.2.

And the fold change (FC) [8]?
The fold change (FC) was 1.

And the fold change (FC) [9]?
The fold change (FC) was 0.1.

And the fold change (FC) [10]?
The fold change (FC) was 0.5.

And the “fold change (FC)” value [11]?
The value was 1.2.

What about the fold change (FC) [12] of the same molecule?
The fold change (FC) was 1.3.

What about the IC50 [1] of the same molecule?
The IC50 was over 20 µM.

What about the “fold change (FC)” value [13] of the same molecule?
The value was 1.

What about the “fold change (FC)” value [14] of the same molecule?
Its value is 1.2.

And the Activity [15]?
The Activity was “Non-Toxic”.

What about the “fold change (FC)” value [16] of the same molecule?
Its value is 1.5.

And the “fold change (FC)” value [17]?
The value was 1.8.

What about the fold change (FC) [18] of the same molecule?
The fold change (FC) was 1.

What about the fold change (FC) [19] of the same molecule?
Its fold change (FC) is 1.4.

What about the fold change (FC) [20] of the same molecule?
Its fold change (FC) is 0.3.

What about the fold change (FC) [21] of the same molecule?
Its fold change (FC) is 1.2.

And the IC50 [2]?
The IC50 was over 20 µM.

And the Activity [22]?
The Activity was “Active”.

What about the fold change (FC) [23] of the same molecule?
The fold change (FC) was 1.3.

And the Kd ([3]; read-out: Kd)?
Its Kd is 0.0153 µM.

And the fold change (FC) [24]?
The fold change (FC) was 1.4.

`C/C1=C/C[C@@H]2[C@H](C(C)C)CC(=O)[C@@]2(C)/C=C2/C(C)CCC12` (stereo partly specified) was tested. Which IC50 [1] did it give?
The IC50 was over 20 µM.

And the IC50 [2]?
Its IC50 is over 20 µM.

What about the Kd ([3]; read-out: Kd) of the same molecule?
The Kd was 0.0205 µM.

`CC(=O)O[C@H]1C[C@@](O)(C(C)C)[C@H]2C/C=C(/C)[C@@H]3CC(=O)C(C)=C3C[C@]12C` was tested. Which IC50 [1] did it give?
The IC50 was over 20 µM.

What about the IC50 [2] of the same molecule?
Its IC50 is over 20 µM.

And the Kd [3]?
Its Kd is “Not Active”.

What does the source list for `C/C1=C/C[C@@H]2[C@H](C(C)C)CC[C@@]2(C)CC23OC2(C)CC[C@@H]13` (stereo partly specified)?
IC50 [1]: > 20 µM; IC50 [2]: > 20 µM; Kd [3]: Not Active

`CC1=C2C[C@]3(C)C(=O)C=C(C(C)C)C3CC(O)/C(C)=C\2CC1=O` (stereo partly specified) was tested. Which IC50 [1] did it give?
Its IC50 is over 20 µM.

And the IC50 [2]?
The IC50 was over 20 µM.

What about the Kd [3] of the same molecule?
The Kd was “Not Active”.

For `CC(C)[C@@H]1CC(=O)[C@@]2(C)/C=C3\C(CC[C@@]3(C)O)[C@]3(C)O[C@@H]3CC12` (stereo partly specified), which IC50 [1] is on record?
The IC50 was over 20 µM.

What about the IC50 [2] of the same molecule?
Its IC50 is over 20 µM.

What about the Kd ([3]; read-out: Kd) of the same molecule?
The Kd was 0.045 µM.

Which IC50 [1] does the source give for `C=C1CC[C@@H]2[C@H]1C[C@]1(C)CC[C@@H](C(C)C)[C@H]1C[C@H]1O[C@@]21C` here?
Its IC50 is over 20 µM.

And the IC50 [2]?
The IC50 was over 20 µM.

And the Kd ([3]; read-out: Kd)?
The Kd was 0.13 µM.

With `CC1=C2C[C@@]3(C)O[C@@](C)([C@@H]2CC1=O)[C@H]1CC(=O)[C@@](C(C)C)(CC3=O)O1` as the molecule, how does the IC50 [1] read?
Its IC50 is over 20 µM.

And the IC50 [2]?
The IC50 was over 20 µM.

And the Kd ([3]; read-out: Kd)?
Its Kd is 0.12 µM.

With `CC1=C2C[C@]3(C)C(=O)C=C(C(C)C)[C@H]3C[C@H]3O[C@@]3(C)[C@@H]2CC1=O` as the molecule, how does the IC50 [1] read?
The IC50 was over 20 µM.

And the IC50 [2]?
The IC50 was over 20 µM.

And the Kd [3]?
The Kd was “Not Active”.

Which IC50 [1] does the source give for `CC1=CCC23OC4(C[C@]2(C)C(=O)C=C3C(C)C)[C@H](C)C(=O)C[C@@H]14` (stereo partly specified) here?
Its IC50 is over 20 µM.

And the IC50 [2]?
The IC50 was over 20 µM.

What about the Kd ([3]; read-out: Kd) of the same molecule?
The Kd was 0.217 µM.

`CC1=C2C[C@]3(C)C(=O)C[C@@H](C(C)C)[C@H]3C/C=C(/C)[C@@H]2CC1=O` [HYPOESTENONE] was tested. Which IC50 [1] did it give?
Its IC50 is over 20 µM.

And the IC50 [2]?
The IC50 was over 20 µM.

And the Kd ([3]; read-out: Kd)?
The Kd was 1 µM.

Which results are given for `C=C1CC[C@H]2/C(C)=C\C[C@@H]3[C@H](C(C)C)CC(=O)[C@@]3(C)C[C@@H]12`?
IC50 [1]: > 20 µM; IC50 [2]: > 20 µM; Kd ([3]; read-out: Kd): 0.401 µM

How did the IC50 [1] turn out when `CC1=C2C[C@]3(C)CC[C@@H](C(C)C)[C@H]3C/C=C(/C)[C@@H]2CC1=O` was run?
Its IC50 is over 20 µM.

What about the IC50 [2] of the same molecule?
Its IC50 is over 20 µM.

And the Kd ([3]; read-out: Kd)?
Its Kd is 0.028 µM.

Which results are given for `CC1=C2C[C@]3(C)C(=O)C[C@@H](C(C)C)[C@H]3C[C@H]3O[C@@]3(C)[C@@H]2CC1=O`?
IC50 [1]: > 20 µM; IC50 [2]: > 20 µM; Kd [3]: Not Active
